# From PubChem BioAssay
# Hits are enriched below; roughly 2.3% of the tested compounds scored in any of these assays.
# STAT3 inh: inhibitors of IL-6 induced STAT3 signaling; U3A cells, IL-6 STAT3-luciferase reporter, luminescence; host cell line lacks STAT1; inhibition, % at 5.5 µM; hit rate 0.89% among 190,000; AID 862;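 active = inhibition above the mean inhibition across all screened compounds plus 3 SD, cut at about 44% in these data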;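 also: 0% = DMSO only wells and 100% = 100 µM nifuroxazide control wells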
# C8 TRAIL sens: caspase-8 TRAIL sensitization. hit rate 1% among 360,000. AID 624354. inhibition (viability loss, TRAIL sensitization), % at 10 µM. NB7+C8 cells + TRAIL, ATPlite viability luminescence;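 active = compounds causing at least 50% loss of cell viability in the single-dose screen, relative to plate controls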
# HSP90 refold inh: inhibitors of HSP90 luciferase refolding in rabbit reticulocyte lysate. luciferase refolding luminescence, 3 h. inhibition, % at 5.6 µM. hit rate 0.91% among 290,000. AID 1789;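 active = inhibition above the screen-wide mean plus 3 SD, computed separately per campaign, cut at about 16% in these data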;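 also: 0% = DMSO wells and 100% = 60 µM geldanamycin wells; inhibitors lower the luminescence because luciferase stays unfolded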
# STAT1 inh: reduces IFN-gamma driven STAT1 reporter signal. inhibition, % at 5.5 µM. hit rate 0.35% among 200,000. NIH 3T3 STAT1-luciferase reporter, luminescence;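 active = inhibition above a set limit, the mean inhibition across all tested compounds plus 3 SD, cut at about 34% in these data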;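 also: 0% = IFN-gamma with DMSO and 100% = IFN-gamma with 300 µM nifuroxazide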
# STAT3 act: increases IL-6 driven STAT3 reporter signal | hit rate 0.91% among 190,000 | activation (% of control), % at 5.6 µM | U3A cells, IL-6 STAT3-luciferase reporter, luminescence; 100% = signal with IL-6 EC80 alone;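 active = activation above the screen-wide mean of compound activation plus 3 SD, cut at about 130% in these data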;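 also: 0% = background luminescence of wells with medium and substrate only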
#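 Material: human STAT1-deficient U3A cells with stable STAT3-luciferase reporter / Probe or stimulus: IL-6 stimulus at 33 ng/mL final / Schedule: 1 h compound pre-exposure, 6 h IL-6 stimulation, 37 °C / Technique: luminescence / Read-out basis: percent of IL-6-only median luminescence / Control set: IL-6-only high control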
# PPC-1+TRAIL kill: PPC-1 cancer cell killing with TRAIL present | PPC-1 cells + TRAIL, ATPLite viability luminescence | cell killing (% activity), % at 4 µM or 5 µM | hit rate 0.41% among 220,000 | AID 1443;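 active = cell killing above 50% in the first pass at 4 µM, then a duplicate retest at 5 µM averaging 50% or more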;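 also: plate controls were cells with TRAIL plus DMSO for no effect and medium-only wells lacking cells for full effect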
# HSP90 inh confirm: HSP90 inhibition, confirmation assay. shares compounds with HSP90 refold inh. rabbit reticulocyte lysate, luciferase refolding luminescence, 3 h. inhibition, % at 5.9 µM. hit rate 64% among 2,300. AID 1846; in the data active = inhibition above about 18%;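 also: 0% = vehicle wells and 100% = reference inhibitor wells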
# FLuc counter: firefly luciferase inhibition, HSP90 counter-screen; shares compounds with HSP90 refold inh; purified native firefly luciferase, luminescence; inhibition, % at 5.9 µM; hit rate 48% among 2,300;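 active = inhibition above the mean inhibition of all tested sample wells plus 3 SD, cut at about 10% in these data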;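 also: 0% = DMSO with luciferase and 100% = wells lacking luciferase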
# Target sequence (P08659 whole entry, looked up): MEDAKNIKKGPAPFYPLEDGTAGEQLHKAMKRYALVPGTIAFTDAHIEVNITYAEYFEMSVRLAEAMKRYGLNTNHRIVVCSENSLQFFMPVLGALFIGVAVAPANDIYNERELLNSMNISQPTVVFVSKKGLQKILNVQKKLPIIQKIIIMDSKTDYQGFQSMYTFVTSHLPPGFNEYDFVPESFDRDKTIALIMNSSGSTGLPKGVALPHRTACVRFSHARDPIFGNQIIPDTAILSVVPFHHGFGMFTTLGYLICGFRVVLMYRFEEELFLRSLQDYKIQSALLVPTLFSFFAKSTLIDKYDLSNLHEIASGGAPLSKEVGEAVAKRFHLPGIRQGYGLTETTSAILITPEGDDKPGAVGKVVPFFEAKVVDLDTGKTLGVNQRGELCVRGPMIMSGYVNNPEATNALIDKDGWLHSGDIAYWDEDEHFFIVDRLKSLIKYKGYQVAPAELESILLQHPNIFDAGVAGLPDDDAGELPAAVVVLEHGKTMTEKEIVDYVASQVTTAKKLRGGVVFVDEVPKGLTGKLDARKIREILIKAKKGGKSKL
# Active calls of the source: *; / = not tested or not shown.
SMILES,STAT3 inh,C8 TRAIL sens,HSP90 refold inh,STAT1 inh,STAT3 act,PPC-1+TRAIL kill,HSP90 inh confirm,FLuc counter
Cc1[nH]c2ccccc2c1/C=N/Nc1nncn1N,-1,6,78*,-27,111,19,-10,-37
Cc1ccccc1NC(=O)Nc1cc(S(N)(=O)=O)ccc1C,-2,8,2,-4,109,14,/,/
O=C(N/N=C/c1ccc(OC(=O)c2ccccc2Cl)cc1)c1ccccn1,/,26,-3,/,/,/,/,/
O=C(O)c1cccc(-c2nnn(Cc3ccccc3)n2)c1,10,1,29*,-15,92,7,35*,41*
C/C(=N\NC(=O)c1ccoc1C)c1ccccc1,/,6,20*,/,/,18,-2,-22
CC(C)c1ccc(OCC(=O)NC2CCCC2)cc1,/,-11,2,/,/,/,/,/
CCOc1ccccc1N(C)C(=O)Cn1ncc2c([nH]c3ccccc32)c1=O,/,5,2,/,/,/,/,/
CC(C)C(=O)Nc1nc2c(ncn2C2CC(O)C(CO)O2)c(=O)[nH]1 (centres undefined),2,-5,34*,3,106,27,4,-1
CC(C)(C)OC(=O)NCCCC[C@H](NC(=O)c1nc[nH]c1C(=O)N[C@@H](CCCCNC(=O)OC(C)(C)C)C(=O)OC(C)(C)C)C(=O)OC(C)(C)C,/,37,/,/,/,5,/,/
COc1ccc(N2CCN(/C(=N\S(=O)(=O)c3ccccc3)Nc3nc(C)cc(C)n3)CC2)cc1,-1,-12,39*,6,102,-23,-4,-6
CCCc1cc(=O)oc2cc(OCC(=O)NCC3CCC(C(=O)O)CC3)ccc12 (centres undefined),/,1,25*,/,/,/,0,-5
CCN1C(=O)CC(N2CCC(c3nc4ccccc4[nH]3)CC2)C1=O (centres undefined),0,-9,23*,-3,105,6,24*,5
CC(C)N(C(=O)CSc1nc(Cc2ccccc2)nc2ccccc12)C(C)C,/,2,-1,/,/,/,/,/
CCNC(=O)C1(C)CCCN(C(=O)c2csc3ccccc23)C1 (centres undefined),/,-7,/,/,/,/,/,/
CC1Cc2cc(/C(O)=C3/C(=O)C(=O)N(CC4CCCO4)C3c3ccco3)ccc2O1 (centres undefined),-5,-12,22*,-16,104,19,8,12*
COc1cc(CCC(=O)Nc2cc(S(=O)(=O)N3CCOCC3)ccc2OC(C)C)cc(OC)c1OC,/,13,/,/,/,/,/,/
O=c1oc2ccc(Cl)cc2nc1/C=C(\O)c1cccs1,/,9,63*,/,/,16,79*,-11
O=C(Nc1ccc(NC(=O)C2CC2)nc1)c1cccs1,7,4,0,-18,95,-6,/,/
CN=Cc1sc2ccccc2c1O,-2,16,34*,-1,102,9,-1,-9
COc1ccc2c(=O)c(Oc3ccc(C(=O)O)cc3)c(C(F)(F)F)oc2c1,-8,1,72*,-7,109,32,7,-7
CC1(C)Cc2ccccc2C2=NNC(=O)C2=N1,1,7,17*,-42,102,44,34*,-7
Cc1ccc(C(=O)O/N=C(\N)c2ccccn2)c(C)c1,/,94*,92*,/,/,/,97*,94*
O=C(N/N=C/c1cc(O)ccc1Br)c1cccnc1,/,21,37*,/,/,/,-4,-8
CCN(C=NC1=NN(c2cccc(C(F)(F)F)c2)CC1)CC,7,6,22*,0,93,24,-1,-11
Cc1c(NC(=S)NC(=O)c2cc3ccccc3o2)cccc1C(=O)O,/,6,21*,/,/,/,20*,-16
SMILES,STAT3 inh,C8 TRAIL sens,HSP90 refold inh,STAT1 inh,STAT3 act,PPC-1+TRAIL kill,HSP90 inh confirm,FLuc counter
Cc1cc(NC(=O)c2ccc(F)cc2F)n(-c2nc3ccccc3[nH]2)n1,21,20,0,6,85,-1,/,/
O=C(/C(Br)=C/Nc1cc(Cl)ccc1Cl)C(F)(F)F,0,0,1,-14,100,14,/,/
Nc1cccc(-c2cc3ccccc3oc2=O)c1,27,6,44*,-14,81,-21,35*,-16
N#C/C(=C(\O)Cc1ccccc1)c1nc2ccccc2[nH]1,14,33,-6,4,91,2,/,/
CCc1ccc(NC(=O)COc2ccc3c(c2)OCO3)cc1,/,9,2,/,/,/,/,/
O=C(Nc1ccc(Cl)cc1)Nc1cccc(C(=O)O)c1,99*,65*,78*,88*,18,27,89*,87*
COC(=O)c1ccc(NC(=O)c2nc(S(=O)(=O)Cc3cccc(C)c3)ncc2Cl)cc1,/,43,0,/,/,/,/,/
CC(C)Cn1c(N)c(C(=O)COC(=O)c2ccc(O)cc2)c(=O)n(C)c1=O,1,3,-2,4,100,11,/,/
Cn1c(=O)c2cc(S(=O)(=O)NCCC(=O)NC3CCCCCCC3)ccc2n(C)c1=O,13,0,1,1,93,0,/,/
COC(=O)c1cc(C)nc2c1C(=O)C(=O)C=C2N1CCOCC1,/,92*,45*,/,/,/,91*,-3
COCCc1ncc(CN2CCC(C(=O)Nc3cccc(-c4cscn4)c3)CC2)cn1,/,-9,-5,/,/,/,/,/
CC(C)COCC(CN(Cc1ccccc1)c1ccccc1)N1CCCC1 (centres undefined),/,28,1,/,/,8,/,/
O=C(NCC(c1cccs1)N1CCOCC1)c1cccc([N+](=O)[O-])c1 (centres undefined),17,21,67*,-6,89,-8,-7,-6
Cc1cc2oc(=O)cc(CN3CCOCC3)c2cc1O,/,-9,3,/,/,/,/,/
Cc1cc(C(=O)CSc2ccc(F)cc2)cc(C)c1OC(=S)N(C)C,10,13,75*,-21,95,15,70*,74*
CCOC(=O)CNc1c(-c2ccccc2)nc2ccc(Cl)cn12,10,17,3,-14,95,30,/,/
COc1ccc(NC(=O)CNC(=O)Cc2cccc3ccccc23)cc1,/,-18,/,/,/,/,/,/
CC(=O)NN1C(=O)c2ccc3c4c(ccc(c24)C1=O)C(=O)N(NC(C)=O)C3=O,/,47,45*,/,/,/,30*,-2
Cc1cccc(/C=N/NC(=O)c2ccc3c(c2)OCCO3)c1O,/,76*,32*,/,/,/,59*,52*
O=C(CSc1cn(CCNC(=O)c2ccc3ccccc3c2)c2ccccc12)NCc1ccco1,-5,-7,19*,-4,109,-6,22*,-1
COc1ccc(C(=O)Nc2nc3ccccc3s2)cc1,/,60*,37*,/,/,/,73*,67*
O=C1C(=Cc2cccc(Cl)c2)CCc2ccccc21,/,9,/,/,/,/,/,/
COc1ccc(S(=O)(=O)N2CCn3c2nc2ccccc23)cc1,10,12,3,0,94,3,/,/
c1ccc2[nH]c(-c3cscn3)nc2c1,-7,2,4,-16,108,12,/,/
